# How the values were obtained:
# Assay type in all cases: functional, cell-based
# K562 = test: Cytotoxicity against human K562 cells after 72 hrs by calcein acetoxymethyl assay
# How it was run: (§1)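 Tumour cells kept in DMEM at 37 °C, 5% CO₂, 100% humidity; seeded at about 1.25 × 10⁵ cells/ml and preincubated 12 h. Compounds added at 0.5–50 μM (0.5–200 μM for FeCl₃·6H₂O) for 72 h. Live cells then stained 1 h with calcein AM and fluorescence read at 485/538 nm. IC₅₀ estimated as concentration lethal to 50% of cells; mean of three values.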
# HOS = test: Cytotoxicity against human HOS cells after 72 hrs by calcein acetoxymethyl assay; how it was run: as §1
# G-361 = test: Cytotoxicity against human G361 cells after 72 hrs by calcein acetoxymethyl assay; how it was run: as §1
# MCF7 = test: Cytotoxicity against human MCF7 cells after 72 hrs by calcein acetoxymethyl assay; how it was run: as §1
Compound,"IC50 (K562; Homo sapiens, K562, 72 h)","IC50 (HOS; Homo sapiens, HOS, 72 h)","IC50 (G-361; Homo sapiens, G-361, 72 h)","IC50 (MCF7; Homo sapiens, MCF7, 72 h)",IC50 (K562; k562),IC50 (HOS; hos),IC50 (G-361; g-361),IC50 (MCF7; mcf7)
OC[C@@H]1O[C@H](n2cnc3c(NCc4ccc(F)cc4)ncnc32)[C@@H](O)[C@H]1O,> 50 µM,> 50 µM,> 50 µM,> 50 µM,–,–,–,–
OC[C@@H]1O[C@H](n2cnc3c(NCc4ccc(OC(F)(F)F)cc4)ncnc32)[C@@H](O)[C@H]1O,> 50 µM,> 50 µM,> 50 µM,> 50 µM,–,–,–,–
FeCl3.6H2O,–,–,–,–,> 200 µM,> 200 µM,> 200 µM,> 200 µM

# From ChEMBL document CHEMBL1151795, “Novel iron complexes bearing N6-substituted adenosine derivatives: synthesis, magnetic, 57Fe Mössbauer, DFT, and in vitro cytotoxicity studies” (Bioorg Med Chem, 2008)
